Assay results published in ChEMBL document CHEMBL1124395, “Studies on bioactive compounds. 13. Synthesis and lack of growth-inhibitory properties of cyclohexane-1,2,4-triol 1,2-diesters, which resemble ring C of the phorbol ester molecule” (J Med Chem, 1989).

Experiments:
Homo sapiens = species on record: Homo sapiens; assay: Concentration which cause half-maximal growth inhibition of human A549 lung carcinoma cell line; format: functional
How it was run: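 A549 human lung carcinoma cells ((2-5) × 10^4/well) grown in Ham's F12 with 10% fetal calf serum under 95% air/5% CO2 with compound for 4-5 days, until controls were confluent. Medium and compound were renewed every 2 days; diacylglycerols were added three times daily at 6-h intervals for 3 days. Final DMSO was ≤0.5%. Cells were trypsinised and counted by hemocytometer or Coulter counter. The 50% growth-inhibitory concentration was taken by linear regression (≥5 concentrations, four experiments).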

[1] = Concentration which cause half-maximal Lactate dehydrogenase in […]
How it was run: (§1)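 A549 cells (1 × 10^5/well) exposed 24 h to compound in medium with only 1% fetal calf serum; diacylglycerols added 3 times at 6-hourly intervals. Supernatant briefly centrifuged and kept on ice, then LDH activity read spectrophotometrically. Maximal releasable LDH came from control cells lysed with 1% Triton X-100. Half-maximal release was obtained by linear regression of the linear part of curves (≥5 concentrations, four experiments).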

[2] = Concentration which cause half-maximal Lactate dehydrogenase release in […]; how it was run: as §1

Row | SMILES | IC50 (Homo sapiens) | LC50 [1] | LC50 [2]
1 | CCCCCCCC(=O)O[C@@H]1CC[C@H](O)C[C@H]1OC(=O)CCCCCCC | 43 µM | 36 µM | 
2 | CCCCCCCC(=O)O[C@H]1CC[C@H](O)C[C@@H]1OC(=O)CCCCCCC | 58 µM | 46 µM | 
3 | CCCCCCCC/C=C\CCCCCCCC(=O)OCC(CO)OC(C)=O (stereo unspecified) | 70 µM |  | 75 µM
4 | CCCCCCCC(=O)OC[C@@H](CO)OC(=O)CCCCCCC | 44 µM | 56 µM | 
5 | CCCCCCCCCCCCCC(=O)O[C@@]12[C@H](OC(C)=O)[C@@H](C)[C@@]3(O)[C@@H](C=C(CO)C[C@]4(C)C(=O)C(C)=C[C@@H]34)[C@@H]1C2(C)C |  |  | > 1 µM
6 | CCCCCCCC(=O)O[C@H]1CC[C@H](O)C[C@H]1OC(=O)CCCCCCC | 49 µM |  | 31 µM
